Most compounds without a hit are left out; they make up all but 3.8% or so of the library.
KCNK3 inh = human KCNK3 channel inhibition, primary screen; O14649; CHO-KCNK3 thallium flux, FluxOR fluorescence; hits give low values; B-score at 10 µM; actives 0.84% (n = 340,000); AID 602410;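 active = B-score under library mean minus 4 SD, starting fluorescence ratio at most library mean plus 5 SD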;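 also: more negative B-score means stronger inhibition of thallium flux through KCNK3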
KCNQ1 act = potentiates or activates the human KCNQ1 potassium channel | B-score at 10 µM | P51787 | actives 0.35% (n = 310,000) | CHO-K1 KCNQ1, thallium flux FluxOR fluorescence; hits give high values;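 active = fluorescence ratio B-score, a plate-corrected score, at least three library SD, with initial intensity B-score within 5 SD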
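Assay system: CHO-K1 cells stably expressing KCNQ1. Medium: assay buffer for compound exposure, DMSO matched across wells. Timing: 37 °C overnight plating, 90-min dark dye load, 20-min compound pretreatment. Signal: kinetic FluxOR fluorescence, 10 s baseline plus 110 s post-stimulus.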
KCNQ1 inh = inhibitors of human KCNQ1 potassium channel | P51787 | CHO-K1 KCNQ1, FluxOR thallium flux fluorescence; hits give high values | B-score at 10 µM | actives 1.3% (n = 310,000) | AID 2642;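 active = compounds whose thallium flux B-score, printed positive for inhibition, exceeds three library SD while starting fluorescence stays within three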;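 also: channel opened by potassium depolarization with thallium stimulus after 20 min compound exposure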
KCNK9 block = inhibitors of human KCNK9 two-pore domain potassium channel | Q9NPC2 | HEK293 KCNK9, FluxOR thallium flux fluorescence; hits give low values | AID 488922 | B-score at 10 µM | actives 1.2% (n = 310,000);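 active = ratio B-score over 3 SD below the library mean, with starting fluorescence within 5 SD of its mean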;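 also: negative B-score means less thallium flux so channel inhibition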
hERG protect = compounds protecting human hERG from proarrhythmic drug block. AID 1511. actives 0.51% (n = 310,000). activation (rescue from dofetilide block), less the hit threshold, % at 10 µM. CHO-hERG, FluxOR thallium flux, dofetilide IC70 present;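 active = activation above the mean of controls blocked by dofetilide plus 5 SD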;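 also: thallium influx through hERG after potassium depolarization seen as dye fluorescence rise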
Target sequence (Q12809 whole entry, looked up): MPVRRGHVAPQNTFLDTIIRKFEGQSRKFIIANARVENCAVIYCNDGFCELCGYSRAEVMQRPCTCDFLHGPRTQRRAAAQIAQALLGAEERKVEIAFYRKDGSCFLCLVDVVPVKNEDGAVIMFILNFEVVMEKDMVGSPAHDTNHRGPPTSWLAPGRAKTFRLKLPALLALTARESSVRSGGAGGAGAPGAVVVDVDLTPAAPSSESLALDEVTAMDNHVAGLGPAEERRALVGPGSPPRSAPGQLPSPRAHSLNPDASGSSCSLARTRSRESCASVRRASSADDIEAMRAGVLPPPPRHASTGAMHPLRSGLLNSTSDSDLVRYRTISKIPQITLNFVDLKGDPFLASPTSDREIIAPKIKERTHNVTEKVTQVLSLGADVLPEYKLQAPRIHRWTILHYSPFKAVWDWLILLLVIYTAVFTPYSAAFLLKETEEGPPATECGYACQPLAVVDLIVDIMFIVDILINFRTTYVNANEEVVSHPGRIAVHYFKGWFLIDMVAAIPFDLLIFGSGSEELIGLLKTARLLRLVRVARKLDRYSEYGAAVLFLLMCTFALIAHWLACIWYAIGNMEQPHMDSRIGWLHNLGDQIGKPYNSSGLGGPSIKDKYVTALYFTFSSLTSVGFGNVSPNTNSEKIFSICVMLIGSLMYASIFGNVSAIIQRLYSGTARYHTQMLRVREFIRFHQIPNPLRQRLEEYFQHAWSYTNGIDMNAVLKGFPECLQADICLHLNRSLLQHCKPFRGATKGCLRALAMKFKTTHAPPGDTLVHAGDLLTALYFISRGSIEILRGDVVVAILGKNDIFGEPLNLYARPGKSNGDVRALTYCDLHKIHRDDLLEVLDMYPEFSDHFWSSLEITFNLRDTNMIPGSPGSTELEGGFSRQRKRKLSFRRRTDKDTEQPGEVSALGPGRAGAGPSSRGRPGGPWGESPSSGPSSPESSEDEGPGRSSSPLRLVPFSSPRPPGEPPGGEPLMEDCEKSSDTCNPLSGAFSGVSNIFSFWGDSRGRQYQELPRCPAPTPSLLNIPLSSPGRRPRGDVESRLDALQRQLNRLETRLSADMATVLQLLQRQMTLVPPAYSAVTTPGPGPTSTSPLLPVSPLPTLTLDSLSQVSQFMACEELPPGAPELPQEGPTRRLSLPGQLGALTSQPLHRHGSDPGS
Kir21 inh = inhibitors of mouse Kir2.1 inward-rectifier potassium channel | HEK293-Kir2.1, FluxOR thallium flux fluorescence; hits give low values | B-score at 10 µM | actives 0.85% (n = 310,000) | AID 1672;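 active = fluorescence ratio B-score at or below minus 3 SD of library scores, with starting-brightness B-score within 2 SD, cut at about -4.2 in these data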;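 also: channel flux triggered by added potassium and thallium sulfate stimulus; B-score of peak minus minimum fluorescence over baseline after thallium stimulus; more negative B-score means stronger Kir2.1 block with less thallium influx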
KCNK9 block conf = human KCNK9 inhibitor confirmation. actives 43% (n = 4,900). inhibition, % at 10 µM. shares compounds with KCNK9 block. HEK293 KCNK9 cells, FluxOR thallium flux fluorescence;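 active = thallium signal inhibited by more than 5 SD of the compound-free buffer control wells, on both duplicate plates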
Kir2-1 spec = mouse Kir2.1 off-target activity of KCNK9 modulators | Kir2.1 cells, FluxOR thallium flux fluorescence | shares compounds with KCNK9 block | AID 492993 | inhibition, % at 10 µM | actives 4% (n = 4,900);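 active = thallium signal drop more than 5 SD beyond the mean of the no-compound control wells, seen in both duplicate plates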;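 also: signal is fluorescence rise after thallium addition divided by baseline fluorescence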
KCNK9 uninduced = second check of KCNK9 modulator effects in non-induced HEK293 cells; shares compounds with KCNK9 block; FluxOR thallium flux; AID 492997; inhibition, % at 10 µM; actives 40% (n = 4,900);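 active = thallium signal drop beyond 5 SD of the untreated control mean, on both duplicate plates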
Hits are given with their value.

`COc1ccc(C(=O)COC(=O)c2cc(=O)[nH]c3ccccc23)c(OC)c1` gave KCNK3 inh inactive, KCNQ1 act inactive, KCNQ1 inh inactive, KCNK9 block inactive, hERG protect inactive and Kir21 inh inactive.
For CCc1noc(C)c1C(=O)N1CCN(S(=O)(=O)c2ccc(C)cc2)CC1 the results were KCNK3 inh inactive, KCNQ1 act inactive, KCNQ1 inh inactive, KCNK9 block inactive, hERG protect inactive and Kir21 inh inactive.
Screening COc1ccccc1C(=O)N1c2ccccc2Sc2ccccc21 returned KCNK3 inh inactive, KCNQ1 act inactive, KCNQ1 inh inactive, KCNK9 block -13.6, hERG protect inactive, Kir21 inh inactive, KCNK9 block conf 54.0%, Kir2-1 spec inactive and KCNK9 uninduced 42.0%.
CCOc1ccccc1OCCCOc1ccc(C)cc1Cl was read as KCNK3 inh inactive, KCNQ1 act inactive, KCNQ1 inh inactive, KCNK9 block inactive, hERG protect inactive, Kir21 inh inactive, KCNK9 block conf inactive, Kir2-1 spec inactive and KCNK9 uninduced 32.0%.
Screening COCc1c(C(=O)N/N=C(/C)c2ccc(OCc3ccccc3)cc2)nnn1-c1nonc1N returned KCNK3 inh inactive, KCNQ1 act inactive, KCNQ1 inh inactive, KCNK9 block inactive, hERG protect inactive and Kir21 inh inactive.
Screening COc1ccc(C(=O)Nn2c(SCc3ccc([N+](=O)[O-])cc3)nc3ccccc3c2=O)cc1 returned KCNK3 inh inactive, KCNQ1 act inactive, KCNQ1 inh inactive, KCNK9 block -11, hERG protect inactive, Kir21 inh inactive, KCNK9 block conf 56%, Kir2-1 spec inactive and KCNK9 uninduced 32%.
`COc1ccc(CCNC(=O)CSc2nnc(CNC(=O)c3cc(OC)c(OC)c(OC)c3)o2)cc1OC` gave KCNK3 inh inactive, KCNQ1 act inactive, KCNQ1 inh inactive, KCNK9 block inactive, hERG protect inactive and Kir21 inh inactive.
`COCC(=O)N(Cc1ccccc1)c1ccccn1` gave KCNK3 inh inactive, KCNQ1 act inactive, KCNQ1 inh inactive, KCNK9 block inactive, hERG protect inactive and Kir21 inh inactive.
COc1ccc(-c2noc3c2-c2nc(C4CCCCC4)sc2CC3)cc1 was read as KCNK3 inh inactive, KCNQ1 act inactive, KCNQ1 inh inactive, KCNK9 block inactive, hERG protect inactive, Kir21 inh inactive, KCNK9 block conf inactive, Kir2-1 spec inactive and KCNK9 uninduced 24.0%.
For O=C(N/N=C/c1ccc(N2CCOCC2)cc1)c1ccncc1 the results were KCNK3 inh inactive.
For O=C(O)c1ccccc1-c1ccccc1C(=O)Nc1ccc(-c2nc3cc(Cl)ccc3o2)cc1 the results were KCNK3 inh inactive, KCNQ1 act inactive, KCNQ1 inh inactive, KCNK9 block inactive, hERG protect inactive, Kir21 inh inactive, KCNK9 block conf inactive, Kir2-1 spec inactive and KCNK9 uninduced inactive.
COc1cc(C(=O)Nc2cc3c(cc2N2CCCCC2)n(C)c(=O)n3C)cc(OC)c1OC was read as KCNK3 inh inactive, KCNQ1 act inactive, KCNQ1 inh inactive, KCNK9 block -20, hERG protect inactive, Kir21 inh inactive, KCNK9 block conf 67%, Kir2-1 spec inactive and KCNK9 uninduced inactive.
`OCCC1CN(Cc2cccc(-n3cccn3)c2)CCN1Cc1ccccc1` (centres undefined) gave KCNK3 inh inactive, KCNQ1 act inactive, KCNQ1 inh inactive, KCNK9 block inactive, hERG protect inactive and Kir21 inh inactive.
For OCc1cccc(Nc2ncnc3sc4c(c23)CCCCC4)c1 the results were KCNK3 inh inactive, KCNQ1 act inactive, KCNQ1 inh inactive, KCNK9 block inactive, hERG protect inactive and Kir21 inh inactive.
Screening COCCNC(=O)c1cccc(OC2CCN(C(C)COc3ccccc3)CC2)c1 (centres undefined) returned KCNK3 inh inactive, KCNQ1 act inactive, KCNQ1 inh inactive, KCNK9 block inactive, hERG protect inactive and Kir21 inh inactive.
O=Cc1ccc(OCc2nnsc2Cl)cc1 was read as KCNK3 inh inactive, KCNQ1 act inactive, KCNQ1 inh inactive, KCNK9 block inactive, hERG protect inactive and Kir21 inh inactive.
Screening O=[N+]([O-])c1ccc(N/N=C/c2sc(N3CCOCC3)nc2-c2ccccc2)c(S(=O)(=O)Nc2ccccc2Cl)c1 returned KCNK3 inh inactive.
For CCOCCCN(C(=O)c1ccco1)C(C(=O)NC1CCCC1)c1ccc(OC)cc1 (centres undefined) the results were KCNK3 inh inactive, KCNQ1 act inactive, KCNQ1 inh inactive, KCNK9 block inactive, hERG protect inactive and Kir21 inh inactive.
O=C(CN1CCN(c2ccccc2)CC1)Nc1c(C(=O)C2CC2)oc2ccccc12 was read as KCNK3 inh inactive, KCNQ1 act inactive, KCNQ1 inh inactive, KCNK9 block -11, hERG protect inactive, Kir21 inh inactive, KCNK9 block conf 32%, Kir2-1 spec inactive and KCNK9 uninduced inactive.
Cc1cc2ccccn2c1C(=O)c1ccccc1Br was read as KCNK3 inh inactive, KCNQ1 act inactive, KCNQ1 inh inactive, KCNK9 block -8.3, hERG protect inactive, Kir21 inh inactive, KCNK9 block conf inactive, Kir2-1 spec inactive and KCNK9 uninduced inactive.
`COc1ccc(C(=O)c2coc3ccc(O)c(CN4CCCC4)c23)cc1` gave KCNK3 inh inactive, KCNQ1 act inactive, KCNQ1 inh inactive, KCNK9 block inactive, hERG protect inactive and Kir21 inh inactive.
For O=C(NCCCN1CCCC1=O)C(=O)NCC1OCCN1S(=O)(=O)c1ccc(Cl)cc1 (centres undefined) the results were KCNK3 inh inactive, KCNQ1 act inactive, KCNQ1 inh inactive, KCNK9 block inactive, hERG protect inactive and Kir21 inh inactive.
`Cc1cc(C)c(C#N)c(SCC(=O)CC(=O)OC(C)C)n1` gave KCNK3 inh inactive, KCNQ1 act inactive, KCNQ1 inh inactive, KCNK9 block inactive, hERG protect inactive and Kir21 inh inactive.
For CCOC(=O)C1CCN(Cc2c(F)cccc2Cl)CC1 the results were KCNK3 inh inactive, KCNQ1 act inactive, KCNQ1 inh inactive, KCNK9 block inactive, hERG protect inactive and Kir21 inh inactive.
Screening O/N=C/c1cccnc1Sc1ccccc1 returned KCNK3 inh inactive, KCNQ1 act inactive, KCNQ1 inh inactive, KCNK9 block inactive, hERG protect inactive and Kir21 inh inactive.

Compound activity deposited in PubChem by Johns Hopkins Ion Channel Center.
